GPR7 antagonist: human neuropeptides B/W receptor 1 antagonism. P48145. GPR7-expressing cells, fluorescence antagonist assay. inhibition, % at 4.4 µM. 290,000 tested, 1.1% active. AID 1861; in the data active = inhibition above about 16%, passing the limit was not always enough;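 note: cells stimulated with the agonist NPW; 0% = agonist with vehicle and 100% = vehicle without agonist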
Target sequence (P48145 whole entry, looked up): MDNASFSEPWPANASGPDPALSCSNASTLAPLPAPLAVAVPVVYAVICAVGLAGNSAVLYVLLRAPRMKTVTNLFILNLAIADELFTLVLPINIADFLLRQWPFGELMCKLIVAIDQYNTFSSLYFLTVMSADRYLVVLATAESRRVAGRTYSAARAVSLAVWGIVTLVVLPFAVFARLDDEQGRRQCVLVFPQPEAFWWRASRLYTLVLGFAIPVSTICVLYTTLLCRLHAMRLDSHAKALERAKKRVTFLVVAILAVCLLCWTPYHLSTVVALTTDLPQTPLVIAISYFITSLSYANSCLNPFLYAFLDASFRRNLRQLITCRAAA
OX1R antag-1: OX1R (human) antagonism; O43613; OX1R-expressing cells, FRET antagonist read-out; inhibition, % at 6.6 µM; 330,000 tested, 1.8% active; in the data active = inhibition mostly above about 38%, no sharp cut-off; inactive = mostly below about 40%;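 note: 0% = agonist challenge alone and 100% = reference antagonist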
Target sequence (O43613 whole entry, looked up): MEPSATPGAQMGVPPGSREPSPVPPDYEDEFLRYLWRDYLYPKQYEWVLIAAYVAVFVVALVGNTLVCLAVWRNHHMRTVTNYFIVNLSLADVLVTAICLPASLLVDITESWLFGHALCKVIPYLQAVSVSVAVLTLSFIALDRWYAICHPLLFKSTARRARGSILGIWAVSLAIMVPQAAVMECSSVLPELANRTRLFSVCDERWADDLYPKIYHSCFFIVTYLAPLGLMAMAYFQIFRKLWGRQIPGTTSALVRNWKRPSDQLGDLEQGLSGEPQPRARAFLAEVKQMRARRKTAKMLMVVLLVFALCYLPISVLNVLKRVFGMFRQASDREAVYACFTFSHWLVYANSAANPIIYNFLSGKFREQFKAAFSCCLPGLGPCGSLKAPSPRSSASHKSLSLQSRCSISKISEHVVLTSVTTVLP
OX1R antag-2: blocks the human orexin 1 receptor. inhibition, % at 5 µM. 330,000 tested, 0.43% active. O43613. AID 434989. CHO/OX1R cells, Fluo-8 calcium fluorescence, orexin A;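 active = inhibition above its plate's threshold, mean inhibition of all tested compounds on the plate plus 3 SD, cut at about 37% in these data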;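 note: 0% = orexin A challenge wells and 100% = SB-334867-A antagonist wells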
TAAR1 antagonist: human TAAR1 antagonism. Q96RJ0. CHO RD-HGA16 TAAR1, Fluo-8 calcium fluorescence, antagonist. inhibition, % at 3 µM. 360,000 tested, 1.5% active. AID 624466;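 active = inhibition above a per-plate cutoff, the mean inhibition of test compounds on that plate plus 3 SD, cut at about 49% in these data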;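 note: 0% = DMSO plus EC80 beta-PEA response and 100% = DMSO alone without agonist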
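Test system: hTAAR1-expressing CHO RD-HGA16 cells, Gα16-coupled; Probe or stimulus: EC80 β-phenethylamine stimulus; Compound dosing: single nominal final test compound concentration of 3 µM; Timing: 140 s kinetic read after compound, 140 s after agonist; Signal: Fluo-8 calcium-sensitive fluorescence; Measure: % inhibition of agonist calcium response; Controls: DMSO and EC80 PEA controls.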
CHO parental Ca: signal in parental CHO cells, OX1R antagonist counter-screen; AID 463079; 330,000 tested, 0.63% active; inhibition, % at 5.6 µM; parental CHO-K1, ATP-induced calcium, Fluo-8 fluorescence;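 active = inhibition above that plate's mean sample inhibition plus 3 SD, cut at about 26% in these data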;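 note: 0% = ATP-challenged DMSO wells and 100% = DMSO wells without ATP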
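Assay system: untransfected parental CHO cell line. Also added: ATP agonist challenge. Dosing: one dose, 5.6 µM nominal. Measured by: Fluo-8 fluorescence. Read-out: % inhibition. Benchmarks: ATP wells versus no-ATP DMSO wells. Repeats: no replicates.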
TAAR1 ag: human TAAR1 agonism; Q96RJ0; CHO RD-HGA16 TAAR1, Fluo-8 calcium fluorescence; vehicle wells 0%, saturating PEA agonist 100%; activation, % at 3 µM; 360,000 tested, 0.99% active; AID 624467;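 active = activation above the mean activation of all test compounds in the run plus 3 SD, cut at about 38% in these data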
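Benchmarks: low control DMSO, high control PEA (EC100); System: CHO RD-HGA16 cells carrying human TAAR1 plus Gα16; Detection: Fluo-8 fluorescence, 5 s baseline then 140 s kinetic read; Schedule: 17-24 h plating, Fluo-8 75 min 37 °C, 30 min RT; Read-out basis: % activation from peak over basal fluorescence ratio, DMSO-to-PEA scaled.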
OX1R Ca confirm: confirmation of human orexin 1 receptor antagonists | shares compounds with OX1R antag-2 | CHO/OX1R cells, orexin A calcium Fluo-8 fluorescence | inhibition, % at 5 µM | 1,100 tested, 38% active | AID 492963; in the data active = inhibition above about 29%;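 note: 0% = agonist challenge alone and 100% = reference antagonist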
CHO Ca counter: counter-screen for OX1R antagonists: effect in parental CHO cells. inhibition, % at 5.6 µM. 1,100 tested, 9.3% active. AID 492965. parental CHO-K1, ATP-induced calcium, Fluo-8 fluorescence. shares compounds with OX1R antag-2;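 active = inhibition above a per-plate limit, the mean inhibition of that plate's test compounds plus 3 SD, cut at about 25% in these data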;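 note: 0% = ATP challenge with DMSO and 100% = DMSO without ATP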
OX1R HTRF confirm: OX1R (human) antagonism, HTRF confirmed; AID 492964; OX1R-expressing cells, HTRF antagonist assay; shares compounds with OX1R antag-1; inhibition, % at 6.6 µM; 1,800 tested, 49% active; in the data active = inhibition above about 55%;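 note: CHO cells expressing OX1R stimulated with orexin A at about EC80; 0% = agonist challenge alone and 100% = reference antagonist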
CHO-K1 HTRF: counter-screen: parental CHO-K1 HTRF response | shares compounds with OX1R antag-1 | parental CHO-K1 cells, HTRF counterscreen | inhibition, % at 6.6 µM | 1,800 tested, 48% active | AID 493232; in the data active = inhibition above about 17%;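 note: 0% = agonist challenge with vehicle and 100% = vehicle alone without agonist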
TAAR1 ag confirm: confirmation of human TAAR1 agonists | shares compounds with TAAR1 ag | CHO RD-HGA16 TAAR1, Fluo-8 calcium fluorescence; scaled: DMSO 0%, maximal phenethylamine 100% | activation, % at 3 µM | 2,400 tested, 82% active;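 active = activation above a cutoff set at the run's mean compound activation plus 3 SD, cut at about 39% in these data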
Ga16 ag counter: nonselective agonism, TAAR1 counter-screen. 2,400 tested, 50% active. activation, % at 3 µM. AID 651787. CHO-Ga16 parental, Fluo-8 calcium fluorescence; normalized to maximal ATP response, DMSO zero. shares compounds with TAAR1 ag;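 active = activation above the run cutoff, the mean activation over all tested wells plus 3 SD, cut at about 12% in these data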;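 note: 0% = DMSO wells and 100% = maximal ATP response on the peak over basal ratio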
TAAR1 desens: counter-screen for human TAAR1 agonists: agonists that desensitize TAAR1; shares compounds with TAAR1 ag; CHO RD-HGA16 hTAAR1, Fluo-8 calcium, beta-PEA response inhibition; inhibition, % at 3 µM; 2,400 tested, 46% active; AID 651951;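 active = inhibition above the run cutoff, the mean inhibition of all test compounds plus 3 SD, cut at about 49% in these data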;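 note: beta-PEA stimulus applied at its EC80; loss of beta-PEA calcium signal after compound pretreatment read as receptor desensitization; 0% = DMSO with beta-PEA at EC80 and 100% = DMSO alone without agonist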
Ga16 antag count: counter-screen for TAAR1 agonists: nonselective Ga16 antagonists | 2,400 tested, 39% active | CHO-Ga16 ATP-induced calcium, Fluo-8 fluorescence | inhibition, % at 3 µM | shares compounds with TAAR1 ag;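 active = inhibition above the plate's mean compound inhibition plus 3 SD, computed per plate, cut at about 22% in these data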;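 note: 0% = EC80 ATP with DMSO and 100% = DMSO wells without ATP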
Active calls of the source: *; / = no result shown; + = active, no number; ! = not confirmed by another sample. In the library only some 4.6% were active in any assay of this set; here they are far more common.

SMILES	GPR7 antagonist	OX1R antag-1	OX1R antag-2	TAAR1 antagonist	CHO parental Ca	TAAR1 ag	OX1R HTRF confirm	CHO-K1 HTRF	others
O=C(NCCN1CCC2(CC1)C(=O)NCN2c1ccccc1)c1cccc2c1-c1ccccc1C2=O	/	/	/	-7	/	2	/	/
Fc1ccccc1CCNCc1cccc2ccccc12	9	6	-28	15	-24	8	/	/
C=CCN1Cc2ccccc2-n2nncc2C1	/	/	/	-4	/	1	/	/
COc1ccc(-c2nn(CCC#N)cc2C(=O)Nc2ccc(C(C)=O)cc2)cc1[N+](=O)[O-]	-1	12	-27	4	-16	3	/	/
O=C(NC1CCCCC1)[C@@H]1CC=C[C@@H]2CCN(Cc3ccccc3)C(=O)[C@@H]21	/	75*	42	-3	-13	5	74*	-2	OX1R Ca confirm=47*;CHO Ca counter=-8
O=C1NCN(c2ccccc2)C12CCNCC2	-3	-1	-22	-12	-2	4	/	/
CCOP(=S)(OCC)Oc1nc(Cl)c(Cl)cc1Cl	/	8	-18	12	-19	-1	/	/
O=c1[nH]c2cc(Cl)ccc2n1C1CCN(Cc2ccc(-c3nc4ccccc4nc3-c3ccccc3)cc2)CC1	/	/	/	-13	/	0	/	/
COc1ccccc1C(=O)Nc1ccc2c(c1)CC1(C(=O)N(C)C(=O)N(C)C1=O)C1CCCN21 (stereo not drawn)	-12	67*	29	-22	-15	-1	90*	20*	OX1R Ca confirm=43*;CHO Ca counter=-4
CCOC(=O)c1c(N)n(CCCOC(=O)c2ccco2)c2nc3ccccc3nc12	-6	83*	-11	6	-6	5	36	22*
C[C@@H]1CNCCN1c1ccc(N2CC[C@H](O)C2)c(C#N)c1	/	/	/	-8	/	1	/	/
CCOC(=O)c1ccc(-[n+]2c(-c3ccccc3)cc(-c3ccccc3)cc2-c2ccccc2)cc1	/	28	2	/	8	/	/	/
CN1CC=C2C(C#N)=C(N)C(C#N)(C#N)C(c3ccncc3)C2C1 (stereo not drawn)	-10	102*	-2	/	1	/	18	24*
Nc1ccc2nonc2c1[N+](=O)[O-]	-12	83*	-5	23	2	72*	48	91*	TAAR1 ag confirm=3;Ga16 ag counter=25*;TAAR1 desens=4;Ga16 antag count=9
Cc1cccn2c(=O)c3c(nc12)N1CCCCCC1C1(C3)C(=O)N(C)C(=O)N(C)C1=O (stereo not drawn)	-7	2	-28	-21	-21	-3	/	/
CC[C@@H](CO)NC(=O)[C@@H]1C=C2c3cccc4c3c(cn4C)C[C@H]2N(C)C1	-6	84*!	1	-25	0	3	20	19*
CCOc1cc(CNCCc2c[nH]c3ccccc23)cc(Cl)c1OC	1	105*	-37	21	-17	18	17	3
O=c1[nH]c(O)c(N=Nc2cccc(S(=O)(=O)N3CCOCC3)c2)c(=O)[nH]1	-10	88*	-5	8	0	3	55*	79*
O=C(O)c1ccccc1N=Nc1c(O)[nH]c(=O)[nH]c1=O	-7	111*	3	-7	-9	3	39	76*
CC1OC(NCCc2ccccc2)C(O)C(O)C1O (stereo not drawn)	5	8	-13	/	-7	/	/	/	Ga16 ag counter=0;Ga16 antag count=2
O=c1[nH]c(O)c(N=Nc2cc([N+](=O)[O-])ccc2O)c(=O)[nH]1	1	+	-5	18	4	3	71*	93*
COc1ccccc1NC(=O)COC(=O)c1cn(C)c2ccccc12	/	54*	47*	29	-3	4	26	-1	OX1R Ca confirm=-1;CHO Ca counter=-12
OCC[n+]1c2ccccc2nc2ccc(N3CCOCC3)cc21	-10	113*	-3	-26	0	5	40	76*
O=C(Nc1ccc(Cl)cc1)OC1CN2CCC1CC2 (stereo not drawn)	10	9	-5	-21	5	10	/	/
Cc1nc2c(=O)n(C)c(=O)nc-2n(C)n1	-15	+	2	8	-8	11	84*	100*
COc1cc2c(cc1OC)C13CCN4C=C5CCOC6CC(=O)N2C1C6C5CC43 (stereo not drawn)	/	/	/	-16	/	4	/	/
CCOC(=O)[C@]12Cc3cc(Cl)ccc3[C@H]1N(C(C)C)C(=O)c1ccccc12	/	/	/	8	/	-2	/	/
CCn1nc(-c2ccccc2)nc2c(=O)n(C)c(=O)nc1-2	-11	+	-14	/	-7	/	102*	95*
